# An excerpt weighted towards active compounds, which were near 1.4% of everything screened.
# Tn7 DDE FP – inhibitors of Tn7 peptide binding to fibrin DD(E), primary screen, biochemical, fluorescence polarization, human fibrin, Tn7 probe; AID 720508, 2013; 370,000 tested, 0.13% active; inhibition, % at 8.3 µM; FP displacement of FITC-Tn7 peptide from fibrin DD(E); 0% = median of compound wells per plate;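 active means inhibition above the mean of compounds falling within the control limits plus 3 SD of them, cut at about 14% in these data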;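 further: 0% = plate median of compound wells and 100% = 10 µM Aha-Tn7 peptide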
# Target sequence (P02675 whole entry, looked up): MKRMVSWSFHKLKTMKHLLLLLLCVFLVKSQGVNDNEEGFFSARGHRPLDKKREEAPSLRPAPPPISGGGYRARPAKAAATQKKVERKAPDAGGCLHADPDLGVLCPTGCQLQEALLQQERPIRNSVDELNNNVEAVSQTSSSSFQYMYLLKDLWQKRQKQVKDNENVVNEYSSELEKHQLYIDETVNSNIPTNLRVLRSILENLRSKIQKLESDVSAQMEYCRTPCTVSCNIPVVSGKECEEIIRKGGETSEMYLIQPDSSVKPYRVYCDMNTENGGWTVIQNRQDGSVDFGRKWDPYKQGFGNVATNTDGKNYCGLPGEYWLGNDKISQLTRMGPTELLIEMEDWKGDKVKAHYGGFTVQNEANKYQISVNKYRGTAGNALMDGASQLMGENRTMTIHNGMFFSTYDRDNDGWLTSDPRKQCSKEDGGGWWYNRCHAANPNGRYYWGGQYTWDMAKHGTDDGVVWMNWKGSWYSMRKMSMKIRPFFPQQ
#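 System: human fibrin DD(E); quantity: Fibrin-DD(E) at 2 µM final; also added: fluorescent Tn7 probe at 0.1 µM; compound dosing: single nominal test concentration of 8.3 µM per compound; schedule: 10 min preincubation, 3 h with tracer, room temperature; detection: fluorescence polarization of the labelled Tn7 tracer; repeats: one replicate per compound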
# Arr AP2 block – inhibitors of beta-arrestin/AP2 binding, primary screen, biochemical, GPCR trafficking, flow cytometry; beta-arrestin 1 C-terminal peptide binding to AP2 beta2-adaptin appendage (human); FITC-arrestin peptide / GST-AP2 beads; AP2 beta2 appendage carries R879A mutation; inhibition, % at 10 µM; 340,000 tested, 0.31% active;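 active means inhibition above a set limit, near 3 SD of compounds lacking own fluorescence, cut at about 54% in these data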;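 further: plate controls were DMSO wells for no effect and 5 µM unlabelled arrestin peptide for full effect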
#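 system = GST-tagged AP2 beta2-adaptin appendage (R879A) on 4 µm glutathione beads | reagent = FITC-labelled arrestin peptide probe, 50 nM final | schedule = compound with beads 12 min RT, then probe 1 h RT | signal = HyperCyt-sampled flow cytometry, FL1 channel, ex 488/em 535 nm | read-out = percent response from loss of bead-bound FITC fluorescence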
# CAL PDZ FP-1 – CAL PDZ peptide-binding inhibitors, primary screen, biochemical, fluorescence polarization, Cer-tagged CAL PDZ, HTS. Golgi-associated PDZ and coiled-coil motif-containing protein (Homo sapiens), Q9HD26. purified CAL PDZ, TMR-peptide fluorescence polarization, 1 h. inhibition, % at 20 µM. 330,000 tested, 0.02% active. AID 504414, 2011;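 active means highest replicate inhibition of at least 40%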;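 further: plate controls were DMSO neutral control wells for no effect and unlabeled competitor peptide control wells for full effect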
#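 System: purified tagged CAL PDZ domain construct (CerCALP). Schedule: 1 h incubation at room temperature before polarization reading. Medium: 25 mM sodium phosphate pH 7.4, 150 mM NaCl, TCEP, IgG, Thesit. Read-out: percent inhibition from loss of millipolarization. Measured by: FP readout, S and P plane fluorescence. Probe or stimulus: fluorescent TMR peptide probe.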
# CAL PDZ FP-2 – untagged CAL PDZ binding inhibitors, primary screen, biochemical, fluorescence polarization, HTS | Golgi-associated PDZ and coiled-coil motif-containing protein (Homo sapiens), Q9HD26 | purified CAL PDZ, TMR-peptide fluorescence polarization, 1 h | inhibition, % at 24.9 µM | 300,000 tested, 0.92% active | AID 602252, 2012;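 active means mean inhibition of at least 30% with at least half of replicates also reaching 30%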;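 further: 0% = DMSO neutral control and 100% = excess unlabeled competitor peptide PRC23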
# Tn6 DDE FP – inhibitors of Tn6 peptide binding to fibrin DD(E), primary screen, biochemical, fluorescence polarization, human fibrin, Tn6 probe | Fibrinogen beta chain (Homo sapiens), P02675 | Fibrin DD(E) TRITC-Tn6 fluorescence polarization displacement | inhibition, % at 8.3 µM | 370,000 tested, 0.21% active;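 active means inhibition above a per-campaign cutoff: mean of compounds within control limits plus 3 SD, cut at about 15% in these data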;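 further: 0% = median of all compound wells on the plate and 100% = blocking peptide control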
# * = called active by the depositor; . = no result shown; + = active, no number.
SMILES,Tn7 DDE FP,Arr AP2 block,CAL PDZ FP-1,CAL PDZ FP-2,Tn6 DDE FP
COc1ccc(OC)c(S(=O)(=O)Nc2ccc(OCC(=O)O)cc2)c1,-8,17,0,-2,-3
O=C(N=C1N(Cc2ccccc2)[C@@H](Cc2ccccc2)[C@]2(C=C3CCCCC3n3c(=O)n(-c4ccccc4)c(=O)n32)N1C(=O)OCc1ccccc1)c1ccccc1 (stereo not given in full),5,.,.,.,-2
CCN1C(=O)CS/C1=N\S(=O)(=O)c1ccc(Cl)cc1,1,32,64*,-2,-1
O=S(=O)(c1ccc(-n2cnnn2)cc1)N1CCN(c2ccccc2F)CC1,8,39,-3,-1,2
CCn1ncc(Br)c1C(=O)Nc1cc(C)on1,-6,-18,-1,41*,4
CCCS(=O)(=O)N1CCCC(C(=O)Oc2ccc(OC)cc2)C1 (stereo not given),-7,24,0,-5,-9
O=C(Cc1c[nH]c2ccccc12)Nc1ccc(Nc2cccnc2)c(-c2ccc(-c3ccccc3)cc2F)c1,-15,.,.,.,-8
COC(=O)c1ccccc1NC(=O)CCCn1nc(C)c2c(C)n(-c3ccccc3)nc2c1=O,7,-3,0,.,4
Cc1ccccc1OCC(=O)OCC(=O)c1cc(C)n(C2CC2)c1C,-2,5,-2,46*,-3
COc1ccc(C)cc1-n1c(=O)c2ccccc2c2ccccc2c1=O,-10,17,-1,+,0
C[C@H](O)[C@@H]1CN2CCc3c([nH]c4cccc(-c5ccccc5)c34)[C@@H]2C[C@@H]1N(C)CC1CCCCC1,-2,.,.,.,1
O=C(Cc1ccccc1F)N1CCC(n2nnc3ncccc32)CC1,11,.,.,.,5
Cc1nn(C(C)(C)C)c(OC(=O)c2ccco2)c1Sc1ccccc1,3,-1,.,141*,1
CC(C)Cn1c2c(c(O)c(C(=O)Nc3ncccc3O)c1=O)CCCC2,4,-1,0,-3,2
Cc1ccccc1CN1CCCCC(NC(=O)c2ccc3ccccc3c2)C1=O (stereo not given),8,.,.,.,-8
CCNC(=S)NNC(=O)CC(C)C,-2,5,-1,36*,-5
CCn1nnnc1NCc1ccc(Cl)cc1,-5,19,-3,-2,2
O=C(CCCn1c(=O)[nH]c2cc(Cl)ccc2c1=O)NC1CCCCCCC1,-1,21,0,53*,4
COc1ccc2c(-c3ccc(OCCN4CCCCC4)cc3)c(-c3ccccc3OC)sc2c1,.,-4,-1,32*,.
CC(C)(C)CN1CCNC(=O)C1CC(=O)NCCN1CCCc2ccccc21 (stereo not given),5,-8,0,55*,2
CC1CCN(CCCNC(=O)c2ccc3c(=O)n(Cc4ccc(Cl)cc4)c(=S)[nH]c3c2)CC1,-3,-13,66*,-1,-1
COc1ccc(S(=O)(=O)N2CCN(C)CC2)cc1C(=O)Nc1ccccc1,5,43,-3,-6,7
CC(C)NC(=O)N[C@H]1C[C@@H]2O[C@H](CO)CC[C@@H]2O[C@@H]1CCc1ccc(-c2ccccc2F)cc1,6,.,.,.,2
CC(C)CNC(=O)c1cccc(NC(=O)c2ccccc2-c2ccccc2C(=O)O)c1,-6,-4,.,89*,0
CN(CCc1cnn(C)c1)Cc1cn(C)nc1-c1ccc2c(c1)OCCO2,2,-8,-1,-2,-6
SMILES,Tn7 DDE FP,Arr AP2 block,CAL PDZ FP-1,CAL PDZ FP-2,Tn6 DDE FP
COc1cc(OC)cc(C(=O)OC(C)C(=O)NC2CCCc3ccccc32)c1 (stereo not given),-4,-2,0,61*,1
CCCNC(=S)Nc1ccc(Cl)cc1C,4,-12,-1,50*,13
CCOc1ccc2cc(S(=O)(=O)N3CCCCC3)ccc2c1,-2,1,0,60*,-5
FC(F)(F)Oc1ccc(Cn2ccc3ccc(-c4ccc5ccn(Cc6ccc(OC(F)(F)F)cc6)c5c4)cc32)cc1,-6,.,.,.,-12
Cc1cc(NC(=O)CSc2nnc3ccccn23)no1,-2,8,-1,78*,2
COc1ccccc1/C=N/NC(=O)c1ccc2c(c1)OCO2,8,2,.,70*,8
COC(CNS(=O)(=O)c1cc2c3c(c1)CCN3C(=O)CC2)OC,2,-11,-1,48*,-6
CCN(CC)CCNc1ncnc2c1sc1nc(N3CCOCC3)c3c(c12)CCCC3,-4,33,-7,-12,5
CC(=O)c1cccc(CN2CCN(CCc3ccccc3)C(CCO)C2)c1 (stereo not given),-2,-6,-1,63*,-6
O=C(NC1CCCC1)C1CCCN(S(=O)(=O)c2ccc(-n3cnnn3)cc2)C1 (stereo not given),-1,1,.,33*,0
COCCN(C(=O)CSc1nnc(-c2ccccc2F)n1C)c1c(N)n(Cc2ccccc2)c(=O)[nH]c1=O,-4,9,-1,45*,-3
CN1CCCN(C(=O)c2ccc(Cl)cc2)CC1,4,5,0,-2,0
O=C(COC(=O)c1ccc[nH]c1=O)NCC1CCCO1 (stereo not given),-4,-1,0,56*,2
O=C(CCCN1C(=O)c2ccccc2C1=O)NCCCn1ccnc1,-1,4,0,49*,-1
Cc1ccc(NC2=C(Cl)C(=O)c3ccccc3C2=O)cc1,6,13,0,-1,2
CCCCCn1nc(C(=O)N(CC(C)C)c2c(N)n(CCCC)c(=O)[nH]c2=O)c2ccccc2c1=O,1,34,-2,11,-10
C/C(=C\C(=O)O)C(=O)Nc1nccs1,3,1,-1,-4,-2
CCC[C@H]1[C@@H](NC(=O)C2CCC2)CC[C@@]23CCCN2C(=O)CCC[C@@H]13,9,.,.,.,0
OCCN(CCO)c1nc(N2CCCCC2)c2nc(N(CCO)CCO)nc(N3CCCCC3)c2n1,26*,13,0,6,1
COc1ccc(CCN(C)C(=O)c2cc(-c3ccccc3)nc3ccccc23)cc1OC,1,6,-3,-4,-1
COc1cccc(C(=O)Nc2ccc(C(=O)NCC3COc4ccccc4O3)cc2)c1 (stereo not given),-1,.,.,.,1
COc1ccc(S[C@]2(C(=O)N3CCN(c4ncccn4)CC3)CC(=O)N(C(=O)CCc3ccccc3)[C@@H]2c2ccc(OC)cc2)cc1,2,.,.,.,3
CC(NC(=O)COC(=O)/C=C/c1ccc([N+](=O)[O-])cc1)c1ccccc1 (stereo not given),-8,4,-2,-5,-8

# Screens from PubChem BioAssay.
